For nine compounds, Activity, inhibition and IC50 results are on record in ChEMBL document CHEMBL4033710, “Synthesis and biological evaluation of kresoxim-methyl analogues as novel inhibitors of hypoxia-inducible factor (HIF)-1 accumulation in cancer cells” (Bioorg Med Chem Lett, 2017).

The term IC50 denotes the midpoint of a concentration-inhibition curve. Read a low IC50 as greater potency in that assay.

Activity calls are given as the source filed them. No cut-off for these calls is given here.

Common to all, as to format: functional, cell-based
The subject of test [1] is HCT-116. Put plainly: Increase in intracellular oxygen content in human HCT116 cells at 5 uM after 6 hrs under hypoxic-condition by mono azo rhodamine/Nuclear-ID Red DNA staining based fluorescence assay. Summed up: (§1)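 HCT116 cells treated with compound for 6 h under hypoxia and loaded with the hypoxia-sensitive probe mono azo rhodamine (MAR). MAR fluoresces when its azo group is reduced in hypoxia. Nuclei were counterstained with NUCLEAR-ID Red. The value is the MAR/NUCLEAR-ID fluorescence intensity ratio, compared against a hypoxia control by significance testing.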

The test system of test [2] is HCT-116. Put plainly: Inhibition of hypoxia-induced HIF1-alpha accumulation in human HCT116 cells after 6 hrs by immunoblot analysis. Put shortly: (§2)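 HCT116 cells incubated under hypoxia for 6 h with each compound. HIF-1α protein was detected by immunoblot with specific antibodies, using β-tubulin as loading reference.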
On the technique in general: A western blot detects proteins with antibodies after separation by electrophoresis.

The subject of test [3] is HCT-116. As to the kind of experiment: Cytotoxicity against human HCT116 cells after 72 hrs by methylene blue staining based assay. To be noted: HCT-116, 72 h. Put shortly: (§3)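 HCT116 cells exposed to each analogue for 72 h. Viability read out by methylene blue staining.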
In test [4] the test system is HCT-116. As to the kind of experiment: Cytotoxicity against human HCT116 cells at 0.625 to 10 uM after 72 hrs under hypoxic condition by methylene blue staining based assay.
Test [5] deals with HCT-116. Put plainly: Increase in intracellular oxygen content in human HCT116 cells after 6 hrs under hypoxic-condition by mono azo rhodamine/ Nuclear-ID Red DNA staining based fluorescence assay. Summed up: as §1
The subject of test [6] is HCT-116. Put plainly: Inhibition of hypoxia-induced HIF1-alpha accumulation in human HCT116 cells at 5 uM after 6 hrs by immunoblot analysis. Summed up: as §2
Test [7] concerns HCT-116. As to the kind of experiment: Cytotoxicity against human HCT116 cells at 0.625 to 10 uM after 72 hrs by methylene blue staining based assay. Summed up: as §3

In the case of `CO/N=C(/C(=O)OC)c1ccccc1COc1cccc(OCc2cc(C(F)(F)F)cc(C(F)(F)F)c2)c1`, the outcome in test [1] and in test [4] was Active. The inhibition entry in test [2] is “Dose-dependent effect”. In test [3], it took 1360 nM to reach half-maximal inhibition (IC50).
For the compound `CO/N=C(/C(=O)OC)c1ccccc1COc1cccc(OCc2ccc(Cl)cc2)c1`, the Activity result in test [5] is “Dose-dependent effect”. Besides, the inhibition result in test [2] is “Dose-dependent effect”. This compound came in with an IC50 in test [3] of 1620 nM. For the same compound, in test [4], the result was Active.
On to `CO/N=C(\C)c1cccc(OCc2ccccc2/C(=N\OC)C(=O)OC)c1`, for which the result in test [1] was Active.
For `CO/N=C/c1cccc(OCc2ccccc2/C(=N\OC)C(=O)OC)c1`, the result in test [1] was Active.
As for `CO/N=C(/C(=O)OC)c1ccccc1COc1cccc(OCc2ccccc2)c1`, the result in test [1] was Active.
In the case of `C=Cc1ccc(COc2cccc(OCc3ccccc3/C(=N\OC)C(=O)OC)c2)cc1`, the result in test [1] and in test [4] was Active. In addition, the inhibition result in test [2] is “Dose-dependent effect”. The same compound returned an IC50 in test [3] of 1260 nM.
Regarding `CO/N=C/c1ccc(OC)c(OCc2ccccc2/C(=N\OC)C(=O)OC)c1`, the result in test [1] was Active.
For the compound `CO/N=C(/C(=O)OC)c1ccccc1COc1cccc(OCC#N)c1`, the outcome in test [1], in test [7] and in test [4] was inactive. For the same compound, the inhibition entry in test [6] is “inactive”.
Regarding `CO/N=C(/C(=O)OC)c1ccccc1COc1cccc(O)c1`, the outcome in test [1] was Active.
